Assay results published in ChEMBL document CHEMBL4602651, “Development of selective mono or dual PROTAC degrader probe of CDK isoforms” (Eur J Med Chem, 2020).
Active and inactive are the calls of the source. No cut-off for these calls is given here.

Assays:
[1] = biological target: T1, Protein cereblon/Cyclin-dependent kinase 2/Cyclin-dependent kinase 9 (Homo sapiens, UniProt P24941+P50750+Q96SW2); test: Protac activity at CRBN/CDK2/CDK9 in AR-negative human PC3 cells assessed as CDK2 degradation at 10^-1 to 10^3 nM after 12 hrs by Western blot analysis; type: cell-based; conditions: PC-3
[2] = biological target: T1, Protein cereblon/Cyclin-dependent kinase 2/Cyclin-dependent kinase 9; test: Protac activity at CRBN/CDK2/CDK9 in AR-negative human PC3 cells assessed as CDK9 degradation at 10^-1 to 10^3 nM after 12 hrs by Western blot analysis; type: cell-based; conditions: PC-3
PC-3 = test: Antiproliferative activity against AR-negative human PC3 cells assessed as reduction in cell viability after 5 days by CCK8 assay; type: functional, cell-based; conditions: PC-3, 120 h
Method in brief: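 Cells seeded at 3 × 10^3 per well for 24 h, then dosed in 10-point, 3-fold serial dilution from 10 µM. CCK-8 added after 5 days, 4 h at 37 °C, absorbance at 450 nm. IC50 averaged from three separate determinations (at least two independent runs, duplicate wells). PC-3 grown in DMEM/F12 (1:1), LO2 in RPMI 1640, both with 10% FBS.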

[3] = biological target: T1, Protein cereblon/Cyclin-dependent kinase 2/Cyclin-dependent kinase 9; test: Protac activity at CRBN/CDK2/CDK9 in AR-negative human PC3 cells assessed as induction of CDK2 protein degradation after 24 hrs by Western blot analysis; type: cell-based; conditions: PC-3
Method in brief: (§1)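 PC-3 cells exposed to a degrader concentration series, then immunoblotted for CDK2 and CDK9 versus β-tubulin. The figure legend gives 24 h exposure. DC50 taken as mean of 2 determinations from densitometry.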

[4] = biological target: T1, Protein cereblon/Cyclin-dependent kinase 2/Cyclin-dependent kinase 9; test: Protac activity at CRBN/CDK2/CDK9 in AR-negative human PC3 cells assessed as induction of CDK9 protein degradation after 24 hrs by Western blot analysis; type: cell-based; conditions: PC-3; method in brief: as §1
[5] = biological target: T2, Protein cereblon/Cyclin-dependent kinase 2 (Homo sapiens) (UniProt P24941+Q96SW2); test: Protac activity at CRBN/CDK2 in AR-negative human PC3 cells assessed as induction of CDK2 protein degradation at 1 uM after 12 hrs by Western blot analysis; type: cell-based; conditions: PC-3
Method in brief: (§2)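 PC-3 cells (5 × 10^5 per well) treated 12 h at single concentrations (50 nM, 500 nM, 1, 5 or 30 µM). RIPA lysates (50 µg) run on 10% SDS-PAGE and immunoblotted for CDK2, CDK5, CDK9 with β-tubulin loading control, then detected by chemiluminescence. Band intensities quantified densitometrically.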

[6] = biological target: T2, Protein cereblon/Cyclin-dependent kinase 2 (Homo sapiens); test: Protac activity at CRBN/CDK2 in AR-negative human PC3 cells assessed as induction of CDK2 protein degradation at 30 uM after 12 hrs by Western blot analysis; type: cell-based; conditions: PC-3; method in brief: as §2
[7] = biological target: T3, Protein cereblon/Cyclin-dependent kinase 9 (Homo sapiens) (UniProt P50750+Q96SW2); test: Protac activity at CRBN/CDK9 in AR-negative human PC3 cells assessed as induction of CDK9 protein degradation at 30 uM after 12 hrs by Western blot analysis; type: cell-based; conditions: PC-3
Method in brief: (§3)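 PC-3 cells (DMEM/F12 1:1, 10% FBS, 1% pen/strep, 37 °C, 5% CO2) plated at 5 × 10^5 per well, exposed to compound for 12 h. RIPA lysates with protease inhibitors; 50 µg total protein run on 10% SDS-PAGE, transferred to PVDF, blocked in 5% milk/TBS-T. Probed with anti-CDK9 (1/1000), β-tubulin loading control, HRP secondary, chemiluminescence; bands scored as degradation detected or not.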

[8] = biological target: T2, Protein cereblon/Cyclin-dependent kinase 2 (Homo sapiens); test: Protac activity at CRBN/CDK2 in AR-negative human PC3 cells assessed as induction of CDK2 protein degradation at 50 nM after 12 hrs by Western blot analysis; type: cell-based; conditions: PC-3; method in brief: as §2
[9] = biological target: T3, Protein cereblon/Cyclin-dependent kinase 9 (Homo sapiens); test: Protac activity at CRBN/CDK9 in AR-negative human PC3 cells assessed as induction of CDK9 protein degradation at 50 nM after 12 hrs by Western blot analysis; type: cell-based; conditions: PC-3; method in brief: as §3
[10] = biological target: T3, Protein cereblon/Cyclin-dependent kinase 9 (Homo sapiens); test: Protac activity at CRBN/CDK9 in AR-negative human PC3 cells assessed as induction of CDK9 protein degradation at 1 uM after 12 hrs by Western blot analysis; type: cell-based; conditions: PC-3; method in brief: as §3

T3 sequence (P50750 whole entry, looked up): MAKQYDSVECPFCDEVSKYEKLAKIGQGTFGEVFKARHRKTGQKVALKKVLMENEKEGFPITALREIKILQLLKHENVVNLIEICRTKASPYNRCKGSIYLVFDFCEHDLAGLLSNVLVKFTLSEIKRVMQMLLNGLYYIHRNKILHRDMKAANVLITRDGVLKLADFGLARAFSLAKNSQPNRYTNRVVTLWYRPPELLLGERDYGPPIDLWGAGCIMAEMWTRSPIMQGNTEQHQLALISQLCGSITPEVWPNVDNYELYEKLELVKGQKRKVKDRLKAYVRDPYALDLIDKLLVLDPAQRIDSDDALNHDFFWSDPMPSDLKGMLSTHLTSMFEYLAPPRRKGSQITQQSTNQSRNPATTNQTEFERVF
T3 sequence (Q96SW2 whole entry, looked up): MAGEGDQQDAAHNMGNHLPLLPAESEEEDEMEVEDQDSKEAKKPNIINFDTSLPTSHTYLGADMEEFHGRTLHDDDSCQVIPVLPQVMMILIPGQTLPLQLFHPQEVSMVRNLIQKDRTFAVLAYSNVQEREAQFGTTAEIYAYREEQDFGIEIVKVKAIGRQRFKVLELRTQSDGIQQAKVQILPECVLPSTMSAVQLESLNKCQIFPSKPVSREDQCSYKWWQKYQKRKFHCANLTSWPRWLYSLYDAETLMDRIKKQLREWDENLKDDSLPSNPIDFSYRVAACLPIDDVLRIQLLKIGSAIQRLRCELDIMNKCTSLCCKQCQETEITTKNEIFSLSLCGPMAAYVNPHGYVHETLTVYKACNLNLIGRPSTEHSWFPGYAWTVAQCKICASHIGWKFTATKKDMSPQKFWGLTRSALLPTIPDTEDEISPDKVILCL

SMILES | IC50 (PC-3) [µM] | Activity [7] | Activity [8] | Activity [9] | also measured
O=C(CCC(=O)N1CCN(Cc2ccc(NC(=O)c3n[nH]cc3Nc3ncnc4[nH]ccc34)cc2)CC1)NCCNc1cccc2c1CN(C1CCC(=O)NC1=O)C2=O (centres undefined) | – | – | – | – | Activity [1]: Active; Activity [2]: Active
O=C(CCC(=O)N1CCN(Cc2ccc(NC(=O)c3n[nH]cc3Nc3ncnc4[nH]ccc34)cc2)CC1)NCCCOCCOCCOCCCNC(=O)COc1cccc2c1C(=O)N(C1CCC(=O)NC1=O)C2=O (centres undefined) | 18.3 | – | – | – | Activity [3]: inactive; Activity [4]: inactive
O=C(CCC(=O)N1CCN(Cc2ccc(NC(=O)c3n[nH]cc3Nc3ncnc4[nH]ccc34)cc2)CC1)NCCCCNc1cccc2c1C(=O)N(C1CCC(=O)NC1=O)C2=O (centres undefined) | 1.38 | Active | Active | Active | Activity [5]: inactive; Activity [6]: inactive
O=C(COc1cccc2c1C(=O)N(C1CCC(=O)NC1=O)C2=O)NCCOCCOCC(=O)N1CCN(Cc2ccc(NC(=O)c3n[nH]cc3Nc3ncnc4[nH]ccc34)cc2)CC1 (centres undefined) | 3.54 | Active | Active | Active | Activity [10]: Active
O=C(CCC(=O)N1CCN(Cc2ccc(NC(=O)c3n[nH]cc3Nc3ncnc4[nH]ccc34)cc2)CC1)NCCNc1ccc2c(c1)C(=O)N(C1CCC(=O)NC1=O)C2=O (centres undefined) | – | – | – | – | Activity [1]: Active; Activity [2]: Active
O=C(CCC(=O)N1CCC(NC(=O)c2n[nH]cc2NC(=O)c2c(Cl)cccc2Cl)CC1)NCCCCCCNc1cccc2c1C(=O)N(C1CCC(=O)NC1=O)C2=O (centres undefined) | 14.6 | – | – | – | –
O=C(CCC(=O)N1CCN(Cc2ccc(NC(=O)c3n[nH]cc3Nc3ncnc4[nH]ccc34)cc2)CC1)NCCCCCCNc1cccc2c1C(=O)N(C1CCC(=O)NC1=O)C2=O (centres undefined) | 3.6 | Active | Active | Active | Activity [10]: Active
O=C(CCC(=O)N1CCC(NC(=O)c2n[nH]cc2NC(=O)c2c(Cl)cccc2Cl)CC1)NCCCCCCNC(=O)COc1cccc2c1C(=O)N(C1CCC(=O)NC1=O)C2=O (centres undefined) | 1.31 | – | – | – | –
O=C(CCC(=O)N1CCN(Cc2ccc(NC(=O)c3n[nH]cc3Nc3ncnc4[nH]ccc34)cc2)CC1)NCCCCCCNC(=O)COc1cccc2c1C(=O)N(C1CCC(=O)NC1=O)C2=O (centres undefined) | 7.3 | – | – | – | Activity [3]: inactive; Activity [4]: inactive
O=C(CCC(=O)N1CCC(NC(=O)c2n[nH]cc2NC(=O)c2c(Cl)cccc2Cl)CC1)NCCNc1cccc2c1C(=O)N(C1CCC(=O)NC1=O)C2=O (centres undefined) | 5.95 | – | – | – | –
